Experimental data from ChEMBL document CHEMBL5335771, “Thioxanthenone-based derivatives as multitarget therapeutic leads for Alzheimer's disease” (Eur J Med Chem, 2023).
Each block holds one compound with its values, some of them ahead of it.

Key:
[1] = biological target: T1, Amyloid-beta precursor protein (Homo sapiens, UniProt P05067); assay: Inhibition of amyloid beta 40 peptide (unknown origin) aggregation incubated for 2 hr by ThT fluorescence based spectrofluorimetric analysis
Procedure, shortened: (§1)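 Aβ40 peptide aggregation enhanced with 2% HFIP; thioflavin T fluorescence read-out; run in triplicate.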

[2] = Cytotoxicity against green monkey Vero 76 cells incubated for 48 to 96 hrs by crystal violet staining assay; type: toxicity, cell-based; conditions: green monkey (Chlorocebus sabaeus)
[3] = Cytotoxicity against mouse brain Primary embryonic cortical cell assessed as cell death at 2.5 uM incubated for 2 hrs by propidium iodide dye based spectrofluorometric analysis relative to control; type: toxicity
Procedure, shortened: (§2)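 Primary cortical cultures from E16.5 mouse embryo brains, trypsinized, plated on poly-D-lysine, grown in Neurobasal with glutamine, glucose, 5% horse serum and B27; compounds added at 4 DIV. Propidium iodide 30 μM; baseline F1 read 1 h after PI; ex 530/em 645 nm. Fmax after digitonin permeabilization. % death = 100×(Fn−F1)/(Fmax−F1); mean of three independent experiments.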

[4] = Cytotoxicity against mouse brain Primary embryonic cortical cell assessed as cell death at 2.5 uM incubated for 6 hrs by propidium iodide dye based spectrofluorometric analysis relative to control; type: toxicity; procedure, shortened: as §2
[5] = biological target: T2, Microtubule-associated protein tau (Homo sapiens, UniProt P10636); assay: Inhibition of tau (unknown origin) aggregation expressed in Escherichia coli BL21 (DE3) at 10 uM relative to control
Procedure, shortened: (§3)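 E. coli BL21(DE3) carrying pTARA (T7 RNA polymerase under PBAD) and pRKT42 (four-repeat tau) grown at 37 °C in M9 with 0.5% glucose, antibiotics and 250 μM ThS to OD600 0.6. […] ThS fluorescence ex 430/em 485 nm, normalized to tau-expressing cells (100%) and non-expressing cells (0%); OD600 checked for growth.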
Target sequence in this assay (P10636 whole entry): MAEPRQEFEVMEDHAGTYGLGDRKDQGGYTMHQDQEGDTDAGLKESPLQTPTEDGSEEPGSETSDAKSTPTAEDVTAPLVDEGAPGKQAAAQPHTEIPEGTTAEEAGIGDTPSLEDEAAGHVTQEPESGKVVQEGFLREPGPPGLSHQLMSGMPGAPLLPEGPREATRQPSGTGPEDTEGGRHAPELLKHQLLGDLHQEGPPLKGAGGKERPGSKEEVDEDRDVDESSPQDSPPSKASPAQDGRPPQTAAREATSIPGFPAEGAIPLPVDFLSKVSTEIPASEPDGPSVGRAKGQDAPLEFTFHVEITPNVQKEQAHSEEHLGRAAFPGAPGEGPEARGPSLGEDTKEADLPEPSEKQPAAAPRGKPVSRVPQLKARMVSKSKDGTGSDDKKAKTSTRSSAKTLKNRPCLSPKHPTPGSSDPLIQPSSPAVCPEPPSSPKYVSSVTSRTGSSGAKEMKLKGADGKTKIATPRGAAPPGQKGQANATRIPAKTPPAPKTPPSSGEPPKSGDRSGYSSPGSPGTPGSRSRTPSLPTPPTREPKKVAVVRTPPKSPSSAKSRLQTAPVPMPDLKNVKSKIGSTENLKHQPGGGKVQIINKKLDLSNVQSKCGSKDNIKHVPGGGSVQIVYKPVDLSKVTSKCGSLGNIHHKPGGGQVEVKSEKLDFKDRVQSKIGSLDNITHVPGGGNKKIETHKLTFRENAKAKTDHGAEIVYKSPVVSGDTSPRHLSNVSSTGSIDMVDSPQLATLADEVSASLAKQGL

[6] = Cytotoxicity against mouse brain Primary embryonic cortical cell assessed as cell death at 5 uM incubated for 48 hrs by propidium iodide dye based spectrofluorometric analysis relative to control; type: toxicity; procedure, shortened: as §2
[7] = Cytotoxicity against mouse brain Primary embryonic cortical cell assessed as cell death at 30 uM incubated for 72 hrs by propidium iodide dye based spectrofluorometric analysis relative to control; type: toxicity; procedure, shortened: as §2
[8] = Cytotoxicity against mouse brain Primary embryonic cortical cell assessed as cell death at 2.5 uM incubated for 72 hrs by propidium iodide dye based spectrofluorometric analysis relative to control; type: toxicity; procedure, shortened: as §2
[9] = Cytotoxicity against mouse brain Primary embryonic cortical cell assessed as cell death at 10 uM incubated for 48 hrs by propidium iodide dye based spectrofluorometric analysis relative to control; type: toxicity; procedure, shortened: as §2
[10] = Cytotoxicity against mouse brain Primary embryonic cortical cell assessed as cell death at 2.5 uM incubated for 5 hrs by propidium iodide dye based spectrofluorometric analysis relative to control; type: toxicity; procedure, shortened: as §2
[11] = Cytotoxicity against mouse brain Primary embryonic cortical cell assessed as cell death at 10 uM incubated for 3 hrs by propidium iodide dye based spectrofluorometric analysis relative to control; type: toxicity; procedure, shortened: as §2
[12] = Cytotoxicity against mouse brain Primary embryonic cortical cell assessed as cell death at 5 uM incubated for 2 hrs by propidium iodide dye based spectrofluorometric analysis relative to control; type: toxicity; procedure, shortened: as §2
[13] = Cytotoxicity against mouse brain Primary embryonic cortical cell assessed as cell death at 10 uM incubated for 1 hr by propidium iodide dye based spectrofluorometric analysis relative to control; type: toxicity; procedure, shortened: as §2
[14] = Cytotoxicity against mouse brain Primary embryonic cortical cell assessed as cell death at 5 uM incubated for 1 hr by propidium iodide dye based spectrofluorometric analysis relative to control; type: toxicity; procedure, shortened: as §2
[15] = Cytotoxicity against mouse brain Primary embryonic cortical cell assessed as cell death at 5 uM incubated for 4 hrs by propidium iodide dye based spectrofluorometric analysis relative to control; type: toxicity; procedure, shortened: as §2
[16] = Cytotoxicity against mouse brain Primary embryonic cortical cell assessed as cell death at 30 uM incubated for 3 hrs by propidium iodide dye based spectrofluorometric analysis relative to control; type: toxicity; procedure, shortened: as §2
[17] = Cytotoxicity against mouse brain Primary embryonic cortical cell assessed as cell death at 10 uM incubated for 72 hrs by propidium iodide dye based spectrofluorometric analysis relative to control; type: toxicity; procedure, shortened: as §2
[18] = Cytotoxicity against mouse brain Primary embryonic cortical cell assessed as cell death at 5 uM incubated for 6 hrs by propidium iodide dye based spectrofluorometric analysis relative to control; type: toxicity; procedure, shortened: as §2
[19] = Cytotoxicity against mouse brain Primary embryonic cortical cell assessed as cell death at 30 uM incubated for 24 hrs by propidium iodide dye based spectrofluorometric analysis relative to control; type: toxicity; procedure, shortened: as §2
[20] = Cytotoxicity against mouse brain Primary embryonic cortical cell assessed as cell death at 2.5 uM incubated for 4 hrs by propidium iodide dye based spectrofluorometric analysis relative to control; type: toxicity; procedure, shortened: as §2
[21] = Cytotoxicity against mouse brain Primary embryonic cortical cell assessed as cell death at 10 uM incubated for 6 hrs by propidium iodide dye based spectrofluorometric analysis relative to control; type: toxicity; procedure, shortened: as §2
[22] = Cytotoxicity against mouse brain Primary embryonic cortical cell assessed as cell death at 10 uM incubated for 4 hrs by propidium iodide dye based spectrofluorometric analysis relative to control; type: toxicity; procedure, shortened: as §2
[23] = Cytotoxicity against mouse brain Primary embryonic cortical cell assessed as cell death at 30 uM incubated for 6 hrs by propidium iodide dye based spectrofluorometric analysis relative to control; type: toxicity; procedure, shortened: as §2
[24] = Cytotoxicity against mouse brain Primary embryonic cortical cell assessed as cell death at 10 uM incubated for 2 hrs by propidium iodide dye based spectrofluorometric analysis relative to control; type: toxicity; procedure, shortened: as §2
[25] = Cytotoxicity against mouse brain Primary embryonic cortical cell assessed as cell death at 5 uM incubated for 5 hrs by propidium iodide dye based spectrofluorometric analysis relative to control; type: toxicity; procedure, shortened: as §2
[26] = Cytotoxicity against mouse brain Primary embryonic cortical cell assessed as cell death at 2.5 uM incubated for 48 hrs by propidium iodide dye based spectrofluorometric analysis relative to control; type: toxicity; procedure, shortened: as §2
[27] = Cytotoxicity against mouse brain Primary embryonic cortical cell assessed as cell death at 10 uM incubated for 5 hrs by propidium iodide dye based spectrofluorometric analysis relative to control; type: toxicity; procedure, shortened: as §2
[28] = Cytotoxicity against mouse brain Primary embryonic cortical cell assessed as cell death at 30 uM incubated for 1 hr by propidium iodide dye based spectrofluorometric analysis relative to control; type: toxicity; procedure, shortened: as §2
[29] = Cytotoxicity against mouse brain Primary embryonic cortical cell assessed as cell death at 5 uM incubated for 24 hrs by propidium iodide dye based spectrofluorometric analysis relative to control; type: toxicity; procedure, shortened: as §2
[30] = Cytotoxicity against mouse brain Primary embryonic cortical cell assessed as cell death at 30 uM incubated for 5 hrs by propidium iodide dye based spectrofluorometric analysis relative to control; type: toxicity; procedure, shortened: as §2
[31] = Cytotoxicity against mouse brain Primary embryonic cortical cell assessed as cell death at 2.5 uM incubated for 1 hr by propidium iodide dye based spectrofluorometric analysis relative to control; type: toxicity; procedure, shortened: as §2
[32] = Cytotoxicity against mouse brain Primary embryonic cortical cell assessed as cell death at 2.5 uM incubated for 3 hrs by propidium iodide dye based spectrofluorometric analysis relative to control; type: toxicity; procedure, shortened: as §2
[33] = Cytotoxicity against mouse brain Primary embryonic cortical cell assessed as cell death at 5 uM incubated for 3 hrs by propidium iodide dye based spectrofluorometric analysis relative to control; type: toxicity; procedure, shortened: as §2
[34] = Cytotoxicity against mouse brain Primary embryonic cortical cell assessed as cell death at 2.5 uM incubated for 24 hrs by propidium iodide dye based spectrofluorometric analysis relative to control; type: toxicity; procedure, shortened: as §2
[35] = Cytotoxicity against mouse brain Primary embryonic cortical cell assessed as cell death at 5 uM incubated for 72 hrs by propidium iodide dye based spectrofluorometric analysis relative to control; type: toxicity; procedure, shortened: as §2
[36] = Cytotoxicity against mouse brain Primary embryonic cortical cell assessed as cell death at 10 uM incubated for 24 hrs by propidium iodide dye based spectrofluorometric analysis relative to control; type: toxicity; procedure, shortened: as §2
[37] = Cytotoxicity against mouse brain Primary embryonic cortical cell assessed as cell death at 30 uM incubated for 2 hrs by propidium iodide dye based spectrofluorometric analysis relative to control; type: toxicity; procedure, shortened: as §2
[38] = Cytotoxicity against mouse brain Primary embryonic cortical cell assessed as cell death at 30 uM incubated for 4 hrs by propidium iodide dye based spectrofluorometric analysis relative to control; type: toxicity; procedure, shortened: as §2
[39] = Cytotoxicity against mouse brain Primary embryonic cortical cell assessed as cell death at 30 uM incubated for 48 hrs by propidium iodide dye based spectrofluorometric analysis relative to control; type: toxicity; procedure, shortened: as §2
[40] = biological target: T2, Microtubule-associated protein tau; assay: Inhibition of tau (unknown origin) aggregation expressed in Escherichia coli BL21 (DE3); procedure, shortened: as §3
Target sequence in this assay (P10636 whole entry): as above

[41] = biological target: T2, Microtubule-associated protein tau; assay: Inhibition of PHF6 peptide (unknown origin) aggregation at 10 uM measured after 3 hrs by thioflavin T fluorescence based fluorimetric analysis relative to control
Target sequence in this assay (P10636 whole entry, looked up): as the sequence (P10636 whole entry) above

[42] = Cytotoxicity against rat Primary cerebellar granule neuron assessed as cell viability at 10 uM relative to control; type: toxicity, cell-based, Cerebellar granule neurone; conditions: primary cerebellar granule neurons, read-out: Activity
[43] = Cytotoxicity against human SH-SY5Y cells incubated for 24 hrs by MTT assay; type: toxicity, cell-based
[44] = biological target: T1, Amyloid-beta precursor protein; assay: Inhibition of amyloid beta 40 peptide (unknown origin) aggregation at 100 uM incubated for 2 hr by ThT fluorescence based spectrofluorimetric analysis relative to control; procedure, shortened: as §1

T1 sequence (P05067 whole entry): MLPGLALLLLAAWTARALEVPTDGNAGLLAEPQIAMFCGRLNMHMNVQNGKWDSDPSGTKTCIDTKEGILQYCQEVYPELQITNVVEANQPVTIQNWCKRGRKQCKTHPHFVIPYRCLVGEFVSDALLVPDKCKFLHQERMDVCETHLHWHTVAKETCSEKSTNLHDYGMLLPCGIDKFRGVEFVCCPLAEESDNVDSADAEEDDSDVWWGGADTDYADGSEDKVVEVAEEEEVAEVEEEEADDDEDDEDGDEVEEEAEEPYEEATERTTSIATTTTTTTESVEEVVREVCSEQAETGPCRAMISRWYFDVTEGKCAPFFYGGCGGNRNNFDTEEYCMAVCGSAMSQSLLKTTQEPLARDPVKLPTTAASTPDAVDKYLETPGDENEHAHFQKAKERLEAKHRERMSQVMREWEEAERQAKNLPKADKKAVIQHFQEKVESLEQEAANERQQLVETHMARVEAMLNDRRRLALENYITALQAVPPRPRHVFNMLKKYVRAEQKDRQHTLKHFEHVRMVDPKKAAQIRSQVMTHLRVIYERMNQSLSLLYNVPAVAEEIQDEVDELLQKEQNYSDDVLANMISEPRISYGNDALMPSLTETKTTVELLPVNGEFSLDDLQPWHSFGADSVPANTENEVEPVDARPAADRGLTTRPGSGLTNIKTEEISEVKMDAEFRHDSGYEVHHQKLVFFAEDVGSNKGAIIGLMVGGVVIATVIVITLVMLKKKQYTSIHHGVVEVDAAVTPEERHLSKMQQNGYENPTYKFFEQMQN

SMILES: Cc1ccc(NC[C@@H]2CCCN3CCCC[C@H]23)c2c(=O)c3ccccc3sc12
- IC50 [1]: 28 µM
- IC50 [2]: 12.4 µM

SMILES: O=c1c2ccccc2sc2c([N+](=O)[O-])ccc(NCCC[C@@H]3CCCN4CCCC[C@H]34)c12
- Activity [3]: 3.1%
- Activity [4]: 5.2%
- inhibition [5]: 22%
- Activity [6]: 72.4%
- Activity [7]: 80.8%
- Activity [8]: 79.6%
- IC50 [1]: 13 µM
- Activity [9]: 79.1%
- Activity [10]: 5.2%
- Activity [11]: 6.4%
- Activity [12]: 2.9%
- Activity [13]: -3.1%
- Activity [14]: 1.6%
- Activity [15]: 4.3%
- Activity [16]: 29.7%
- Activity [17]: 74.8%
- Activity [18]: 5.7%
- Activity [19]: 82.1%
- Activity [20]: 4.7%
- Activity [21]: 35.9%
- Activity [22]: 16.2%
- Activity [23]: 54.3%
- Activity [24]: 1.7%
- Activity [25]: 6.6%
- Activity [26]: 83.3%
- Activity [27]: 31%
- Activity [28]: 11.6%
- Activity [29]: 77%
- Activity [30]: 51%
- Activity [31]: 0.3%
- Activity [32]: 3.7%
- Activity [33]: 5%
- Activity [34]: 85.5%
- Activity [35]: 79.4%
- Activity [36]: 86.1%
- Activity [37]: 19.1%
- Activity [38]: 42%
- Activity [39]: 82.9%

The next lines start with results.

- IC50 [40]: 46 µM
- inhibition [41]: > 80%
SMILES: Cc1ccc(NCC[C@@H]2CCCN3CCCC[C@H]23)c2c(=O)c3ccccc3sc12
- IC50 [2]: 12.4 µM
- viability at 10 µM [42]: 78%
- IC50 at 24 h [43]: 7.22 µM

- IC50 [40]: 16 µM
- inhibition [44]: 55%
SMILES: CCN(CC)CCCNc1ccc(C)c2oc3ccccc3c(=O)c12

- IC50 [40]: 10.9 µM
- IC50 [1]: 24 µM
SMILES: CCN(CC)CCNc1ccc(C)c2sc3ccccc3c(=O)c12 [LUCANTHONE]
- IC50 [2]: 12.4 µM
